Source: ChEMBL document CHEMBL4665670 (ACS Med Chem Lett, 2019)
The source made the active and inactive calls. The rule behind the calls is not given here.

Tests used:
[1] = Intrinsic clearance in human liver microsomes; assay type: ADME, Microsome
[2] = Intrinsic clearance in rat liver microsomes; assay type: ADME, Microsome
[3] = biological target: T1, Tyrosine-protein kinase BTK (Homo sapiens, UniProt Q06187); assay: Inhibition of BTK in human whole blood assessed as reduction in polyclonal anti-IgM antibody/human IL4-stimulated CD69 cell surface expression on B cells incubated for 16 hrs by FACS analysis; assay type: tissue-based
[4] = biological target: T1, Tyrosine-protein kinase BTK; assay: Inhibition of full length human unphosphorylated BTK using FITC-Ahx-TSELKKVVALYDYMPMNAND-NH2 as substrate incubated for 60 mins in presence of ATP at Km concentration
[5] = Clearance in Sprague-Dawley rat at 1 mg/kg, iv measured up to 24 hrs by HPLC analysis; assay type: ADME, organism-based; settings: in vivo
[6] = (§1) In vivo protein occupancy at BTK in Wistar Han rat spleen at 10 mg/kg, po measured after 5 hrs relative to control; assay type: functional
In short: (§2)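 BTK occupancy measured in spleen homogenates of female rats 5 h after a single 10 mg kg^-1 oral dose, relative to the respective vehicle control. Single-animal values, mean ± SD.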

[7] = Terminal plasma concentration in ovalbumin-immunized C57Bl6 mouse at 30 mg/kg, po administered 2 h prior to OVA immunization and measured after 5 hrs; assay type: ADME, organism-based; settings: read-out: Cp(T)
In short: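 Mice received a single oral dose 2 h before induction of the reverse passive Arthus reaction, which was intravenous ovalbumin followed by intradermal polyclonal IgG anti-OVA antibody. Terminal blood compound concentration was measured 5 h after dosing and reported in nM.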

Mus musculus [8] = assay: […] activity in ovalbumin-immunized C57Bl6 mouse assessed as reduction in skin swelling at 30 mg/kg, po administered 2 h prior to OVA immunization and measured after 5 hrs by caliper method relative to control; assay type: functional; parameters: scale not given: the % may be the effect or the level left
In short: (§3)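 Mouse reverse passive Arthus reaction: acute FcγR-dependent hypersensitivity induced by intravenous ovalbumin antigen followed by intradermal polyclonal IgG anti-OVA antibody. Single oral dose given 2 h before induction; skin swelling measured 5 h after dosing, compared with vehicle control (SD shown).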

Rattus norvegicus = assay: as §1; assay type: functional; in short: as §2
[9] = Oral bioavailability in Sprague-Dawley rat at 3 mg/kg measured up to 24 hrs by HPLC analysis; assay type: ADME, organism-based; settings: in vivo
[10] = Clearance in Sprague-Dawley rat at 3 mg/kg, po measured up to 24 hrs by HPLC analysis; assay type: ADME, organism-based; settings: in vivo
[11] = Terminal plasma concentration in ovalbumin-immunized C57Bl6 mouse at 60 mg/kg, po administered 2 h prior to OVA immunization and measured after 5 hrs; assay type: ADME, organism-based; settings: read-out: Cp(T)
In short: (§4)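 Terminal blood drug concentrations taken in the mouse reverse passive Arthus study (i.v. OVA plus intradermal IgG anti-OVA), after a single oral dose of 6, 20 or 60 mg/kg given 2 h before induction, sampled 5 h after dosing.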

[12] = Terminal plasma concentration in ovalbumin-immunized C57Bl6 mouse at 20 mg/kg, po administered 2 h prior to OVA immunization and measured after 5 hrs; assay type: ADME, organism-based; settings: read-out: Cp(T); in short: as §4
[13] = Terminal plasma concentration in ovalbumin-immunized C57Bl6 mouse at 6 mg/kg, po administered 2 h prior to OVA immunization and measured after 5 hrs; assay type: ADME, organism-based; settings: read-out: Cp(T); in short: as §4
Mus musculus [14] = assay: […] activity in ovalbumin-immunized C57Bl6 mouse assessed as reduction in skin swelling at 60 mg/kg, po administered 2 h prior to OVA immunization and measured after 5 hrs by caliper method relative to control; assay type: functional; parameters: scale not given: the % may be the effect or the level left; in short: as §3
Mus musculus [15] = assay: […] activity in ovalbumin-immunized po dosed C57Bl6 mouse assessed as reduction in skin swelling administered 2 h prior to OVA immunization and measured after 5 hrs by caliper method; assay type: functional, organism-based; settings: dose mg/kg 6-60, time 2.0 hrs; in short: as §3
[16] = biological target: T2, Epidermal growth factor receptor (Homo sapiens, UniProt P00533); assay: Inhibition of EGF-induced EGFR phosphorylation in human A431 cells preincubated for 24 hrs followed by EGF stimulation and measured after 10 mins by HTRF based immunoassay; assay type: cell-based
[17] = biological target: T1, Tyrosine-protein kinase BTK; assay: Inhibition of BTK in vitamin D3 differentiated human THP1 cells assessed as inhibition of FCgammaR-induced IL8 production measured after 24 hrs by immunoblot analysis
[18] = biological target: T3, Tyrosine-protein kinase JAK3 (Homo sapiens) (UniProt P52333); assay: Inhibition of JAK3 (unknown origin)
T3 sequence (whole entry): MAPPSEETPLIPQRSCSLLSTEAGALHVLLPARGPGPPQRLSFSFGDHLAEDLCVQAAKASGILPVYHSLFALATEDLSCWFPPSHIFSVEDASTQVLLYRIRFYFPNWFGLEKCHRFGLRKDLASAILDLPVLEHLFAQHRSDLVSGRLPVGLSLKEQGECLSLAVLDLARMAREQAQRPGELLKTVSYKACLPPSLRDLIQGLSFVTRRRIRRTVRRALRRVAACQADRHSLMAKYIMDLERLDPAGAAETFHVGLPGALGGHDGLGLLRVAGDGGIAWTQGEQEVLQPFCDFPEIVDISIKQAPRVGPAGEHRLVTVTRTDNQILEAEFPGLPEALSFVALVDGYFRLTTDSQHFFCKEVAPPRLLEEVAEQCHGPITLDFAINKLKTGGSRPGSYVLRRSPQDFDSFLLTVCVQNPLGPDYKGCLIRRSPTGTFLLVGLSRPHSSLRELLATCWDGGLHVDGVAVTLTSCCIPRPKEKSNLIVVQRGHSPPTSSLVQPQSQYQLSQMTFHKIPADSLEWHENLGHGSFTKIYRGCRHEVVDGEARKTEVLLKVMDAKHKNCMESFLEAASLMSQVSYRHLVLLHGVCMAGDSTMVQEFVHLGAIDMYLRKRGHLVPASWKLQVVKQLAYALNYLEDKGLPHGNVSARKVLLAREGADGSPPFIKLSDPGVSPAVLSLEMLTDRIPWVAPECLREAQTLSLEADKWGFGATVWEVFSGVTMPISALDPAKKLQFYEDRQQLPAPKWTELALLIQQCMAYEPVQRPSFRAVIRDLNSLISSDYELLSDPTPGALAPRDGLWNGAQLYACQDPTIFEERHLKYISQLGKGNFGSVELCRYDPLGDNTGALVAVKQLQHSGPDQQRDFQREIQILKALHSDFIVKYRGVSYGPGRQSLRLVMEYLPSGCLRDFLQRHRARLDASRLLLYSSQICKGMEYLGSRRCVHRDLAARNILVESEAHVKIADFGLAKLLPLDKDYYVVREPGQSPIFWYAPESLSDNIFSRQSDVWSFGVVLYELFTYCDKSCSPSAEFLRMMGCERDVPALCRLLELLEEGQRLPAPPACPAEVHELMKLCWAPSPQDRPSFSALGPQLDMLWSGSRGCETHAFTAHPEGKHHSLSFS

[19] = biological target: Receptor tyrosine-protein kinase erbB-4 (Homo sapiens, UniProt Q15303); assay: Inhibition of ERBB4 (unknown origin)
[20] = biological target: Receptor tyrosine-protein kinase erbB-2 (Homo sapiens) (UniProt P04626); assay: Inhibition of ERBB2 (unknown origin)
[21] = biological target: T2, Epidermal growth factor receptor; assay: Inhibition of EGFR (unknown origin)
[22] = biological target: T1, Tyrosine-protein kinase BTK; assay: Irreversible inhibition of human BTK kinase domain by LC/MS analysis
[23] = Intrinsic clearance in mouse liver microsomes; assay type: ADME, Microsome

T1 sequence (Q06187 whole entry): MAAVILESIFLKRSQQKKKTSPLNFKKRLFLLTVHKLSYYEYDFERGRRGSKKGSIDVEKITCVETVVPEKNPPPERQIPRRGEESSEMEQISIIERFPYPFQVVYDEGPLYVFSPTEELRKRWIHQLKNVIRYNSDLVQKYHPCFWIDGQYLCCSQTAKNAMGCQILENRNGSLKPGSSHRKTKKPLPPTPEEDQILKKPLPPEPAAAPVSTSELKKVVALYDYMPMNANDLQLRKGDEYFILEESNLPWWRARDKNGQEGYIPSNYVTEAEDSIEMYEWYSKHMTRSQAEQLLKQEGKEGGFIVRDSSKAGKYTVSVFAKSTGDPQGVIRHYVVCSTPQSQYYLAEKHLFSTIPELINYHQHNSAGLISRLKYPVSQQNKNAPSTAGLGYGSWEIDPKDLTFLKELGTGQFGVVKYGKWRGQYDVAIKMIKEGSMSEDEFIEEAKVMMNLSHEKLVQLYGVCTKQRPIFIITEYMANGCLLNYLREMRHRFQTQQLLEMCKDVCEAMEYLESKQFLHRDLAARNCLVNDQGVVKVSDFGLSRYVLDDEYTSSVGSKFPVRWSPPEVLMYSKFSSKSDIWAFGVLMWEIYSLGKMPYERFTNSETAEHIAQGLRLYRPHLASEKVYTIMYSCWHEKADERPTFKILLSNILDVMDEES
T2 sequence (P00533 whole entry): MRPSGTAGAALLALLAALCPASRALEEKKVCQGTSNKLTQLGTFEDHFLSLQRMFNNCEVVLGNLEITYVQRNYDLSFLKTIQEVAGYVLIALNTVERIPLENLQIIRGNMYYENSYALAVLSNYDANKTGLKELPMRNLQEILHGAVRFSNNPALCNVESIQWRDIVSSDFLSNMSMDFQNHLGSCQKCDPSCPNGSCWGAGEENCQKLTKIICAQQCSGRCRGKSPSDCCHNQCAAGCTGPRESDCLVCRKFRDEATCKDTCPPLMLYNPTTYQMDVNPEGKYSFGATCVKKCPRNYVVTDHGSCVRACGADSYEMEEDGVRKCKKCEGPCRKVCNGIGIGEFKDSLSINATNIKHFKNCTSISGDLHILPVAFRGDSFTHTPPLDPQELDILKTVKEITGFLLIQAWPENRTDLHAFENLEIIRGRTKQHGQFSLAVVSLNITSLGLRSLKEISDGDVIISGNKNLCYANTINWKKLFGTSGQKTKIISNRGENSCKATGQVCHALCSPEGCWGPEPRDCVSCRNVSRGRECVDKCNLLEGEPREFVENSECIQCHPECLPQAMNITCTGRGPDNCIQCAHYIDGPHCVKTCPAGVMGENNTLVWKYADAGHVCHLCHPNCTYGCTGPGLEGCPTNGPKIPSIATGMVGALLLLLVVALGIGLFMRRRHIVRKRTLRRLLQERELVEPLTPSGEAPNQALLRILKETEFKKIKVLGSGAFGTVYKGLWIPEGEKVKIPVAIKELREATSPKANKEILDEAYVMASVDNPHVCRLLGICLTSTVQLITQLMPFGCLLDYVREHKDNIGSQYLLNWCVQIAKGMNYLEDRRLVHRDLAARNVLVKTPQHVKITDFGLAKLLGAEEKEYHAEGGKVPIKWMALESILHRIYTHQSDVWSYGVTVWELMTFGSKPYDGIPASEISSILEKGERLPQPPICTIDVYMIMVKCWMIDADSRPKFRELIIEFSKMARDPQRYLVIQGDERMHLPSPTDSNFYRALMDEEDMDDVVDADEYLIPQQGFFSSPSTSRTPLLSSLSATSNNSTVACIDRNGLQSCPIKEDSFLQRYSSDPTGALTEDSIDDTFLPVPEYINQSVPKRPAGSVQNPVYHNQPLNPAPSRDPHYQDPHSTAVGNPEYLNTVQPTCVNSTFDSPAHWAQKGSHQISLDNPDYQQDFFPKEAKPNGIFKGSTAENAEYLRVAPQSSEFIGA
Chain of Receptor tyrosine-protein kinase erbB-4 (Q15303 whole entry): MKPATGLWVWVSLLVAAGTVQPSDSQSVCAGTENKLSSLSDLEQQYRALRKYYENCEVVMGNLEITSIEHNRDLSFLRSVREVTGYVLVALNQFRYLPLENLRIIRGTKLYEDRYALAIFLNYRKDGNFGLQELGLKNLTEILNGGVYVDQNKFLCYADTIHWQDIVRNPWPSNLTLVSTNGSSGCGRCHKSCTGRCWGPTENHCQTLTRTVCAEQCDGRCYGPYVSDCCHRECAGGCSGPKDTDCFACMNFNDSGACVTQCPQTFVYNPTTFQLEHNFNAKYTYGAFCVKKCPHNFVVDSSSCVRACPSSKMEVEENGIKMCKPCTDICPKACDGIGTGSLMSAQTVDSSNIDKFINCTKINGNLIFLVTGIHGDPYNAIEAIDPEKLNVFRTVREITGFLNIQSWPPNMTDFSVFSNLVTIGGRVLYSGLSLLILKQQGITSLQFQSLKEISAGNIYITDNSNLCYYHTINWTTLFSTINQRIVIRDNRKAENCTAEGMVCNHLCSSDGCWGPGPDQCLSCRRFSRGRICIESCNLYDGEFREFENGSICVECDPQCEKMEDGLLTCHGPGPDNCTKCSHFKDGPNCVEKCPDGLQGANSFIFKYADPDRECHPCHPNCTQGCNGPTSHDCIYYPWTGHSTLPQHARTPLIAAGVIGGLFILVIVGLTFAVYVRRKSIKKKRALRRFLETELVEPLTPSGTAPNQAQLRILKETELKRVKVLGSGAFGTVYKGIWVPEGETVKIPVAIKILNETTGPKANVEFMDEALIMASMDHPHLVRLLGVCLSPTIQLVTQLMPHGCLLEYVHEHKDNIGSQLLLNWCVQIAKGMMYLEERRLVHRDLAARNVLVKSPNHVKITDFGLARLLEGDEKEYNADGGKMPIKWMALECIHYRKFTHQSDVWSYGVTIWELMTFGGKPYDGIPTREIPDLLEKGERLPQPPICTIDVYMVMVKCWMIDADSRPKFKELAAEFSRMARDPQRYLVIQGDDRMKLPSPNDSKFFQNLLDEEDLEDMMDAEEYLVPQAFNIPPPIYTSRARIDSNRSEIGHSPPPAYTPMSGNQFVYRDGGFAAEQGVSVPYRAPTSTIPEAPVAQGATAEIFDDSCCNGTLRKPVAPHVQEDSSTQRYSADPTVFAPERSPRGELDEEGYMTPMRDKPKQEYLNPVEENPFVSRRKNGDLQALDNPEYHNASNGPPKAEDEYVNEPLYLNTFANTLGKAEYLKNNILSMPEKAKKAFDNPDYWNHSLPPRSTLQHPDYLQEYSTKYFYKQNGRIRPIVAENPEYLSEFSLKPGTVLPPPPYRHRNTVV
Chain of Receptor tyrosine-protein kinase erbB-2 (Homo sapiens) (P04626 whole entry): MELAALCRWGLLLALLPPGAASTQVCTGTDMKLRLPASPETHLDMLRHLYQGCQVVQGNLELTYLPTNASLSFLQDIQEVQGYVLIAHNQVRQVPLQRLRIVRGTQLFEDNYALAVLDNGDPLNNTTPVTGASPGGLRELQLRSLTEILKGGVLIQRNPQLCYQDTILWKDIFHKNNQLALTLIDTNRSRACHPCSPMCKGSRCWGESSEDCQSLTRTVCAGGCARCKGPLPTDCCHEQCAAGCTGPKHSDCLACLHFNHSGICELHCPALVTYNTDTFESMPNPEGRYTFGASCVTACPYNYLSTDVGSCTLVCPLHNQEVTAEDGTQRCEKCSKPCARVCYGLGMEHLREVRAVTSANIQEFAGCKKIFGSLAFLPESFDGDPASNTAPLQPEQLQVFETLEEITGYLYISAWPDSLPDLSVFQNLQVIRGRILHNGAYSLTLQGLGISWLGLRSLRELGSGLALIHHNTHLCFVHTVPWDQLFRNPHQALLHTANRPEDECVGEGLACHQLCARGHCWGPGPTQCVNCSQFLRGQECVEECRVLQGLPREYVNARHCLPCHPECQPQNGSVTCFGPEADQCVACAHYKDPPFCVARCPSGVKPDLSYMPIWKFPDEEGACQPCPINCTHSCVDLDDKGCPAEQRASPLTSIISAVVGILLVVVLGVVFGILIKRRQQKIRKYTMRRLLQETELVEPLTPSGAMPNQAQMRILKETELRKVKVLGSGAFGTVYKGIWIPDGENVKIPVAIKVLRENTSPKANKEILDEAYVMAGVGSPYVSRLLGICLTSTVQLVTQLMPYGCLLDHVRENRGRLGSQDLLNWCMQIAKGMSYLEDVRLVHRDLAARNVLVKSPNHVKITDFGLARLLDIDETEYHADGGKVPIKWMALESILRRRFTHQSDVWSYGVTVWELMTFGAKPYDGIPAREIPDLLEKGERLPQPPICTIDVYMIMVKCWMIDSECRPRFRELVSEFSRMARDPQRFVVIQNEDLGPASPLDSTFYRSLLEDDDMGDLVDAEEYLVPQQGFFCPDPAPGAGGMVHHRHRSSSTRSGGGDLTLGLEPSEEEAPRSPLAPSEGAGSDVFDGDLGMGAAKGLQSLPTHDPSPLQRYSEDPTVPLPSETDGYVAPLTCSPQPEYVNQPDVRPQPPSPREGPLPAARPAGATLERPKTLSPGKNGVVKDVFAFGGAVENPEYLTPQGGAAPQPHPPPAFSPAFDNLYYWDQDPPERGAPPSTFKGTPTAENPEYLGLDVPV

Intrinsic clearance (CLint) [1]	Intrinsic clearance (CLint) [2]	IC50 [3]	IC50 [4]	clearance [5]	SMILES	Activity [6]	further results
308 µL/min/mg	> 700 µL/min/mg	1260 nM	26 nM	–	C=CC(=O)N(C)Cc1c[nH]c2ncnc(-c3cc(F)cc(NC(=O)c4ccc(C5CC5)cc4)c3C)c12	–	–
126 µL/min/mg	578 µL/min/mg	19 nM	1 nM	–	C=CC(=O)N1CCC(c2c[nH]c3ncnc(-c4cc(F)cc(NC(=O)c5ccc(C6CC6)cc5)c4C)c23)CC1	–	–
3 µL/min/mg	41 µL/min/mg	303 nM	1.4 nM	183 mL/min/kg	C=CC(=O)N1CC(O)(c2c[nH]c3ncnc(-c4cc(F)cc(NC(=O)c5ccc(C6CC6)cc5)c4C)c23)C1	–	–
660 µL/min/mg	408 µL/min/mg	–	–	> 300 mL/min/kg	C=CC(=O)N1CC=C(c2c[nH]c3ncnc(-c4cc(F)cc(NC(=O)c5ccc(C6CC6)cc5)c4C)c23)CC1	96%	–
–	–	–	–	–	C=CC(=O)N1CCC[C@@H](n2nc(-c3ccc(Oc4ccccc4)cc3)c3c(N)ncnc32)C1 [IBRUTINIB]	93%	concentration at 2 h [7]: 187 nM; Activity (Mus musculus [8]): 84%
> 700 µL/min/mg	693 µL/min/mg	934 nM	–	–	C=CC(=O)N(C)Cc1c[nH]c2ncnc(-c3cccc(NC(=O)c4ccc(C(C)(C)C)cc4)c3C)c12	–	Activity (Rattus norvegicus): inactive; bioavailability [9]: 2%; CL/F [10]: > 300 mL/min/kg; concentration at 2 h [11]: 118 nM; concentration at 2 h [12]: 14 nM; concentration at 2 h [13]: 4 nM; Activity (Mus musculus [14]): 65%; Activity (Mus musculus [15]): Dose-dependent effect; IC50 [16]: > 8000 nM; IC50 [17]: 80 nM; inhibition [18]: inactive; IC50 [19]: > 10000 nM; inhibition [20]: inactive; IC50 [21]: > 10000 nM; inhibition [22]: Active; CLH [23]: 554 µL/min/mg
111 µL/min/mg	171 µL/min/mg	225 nM	5 nM	–	C=CC(=O)N1CCC(c2c[nH]c3ncnc(-c4cc(F)cc(NC(=O)c5ccc(C6CC6)cc5)c4C)c23)C1 (stereo not given)	–	–
252 µL/min/mg	578 µL/min/mg	7470 nM	190 nM	–	C=CC(=O)N(C)Cc1c[nH]c2ncnc(-c3cccc(NC(=O)c4ccc(C5CC5)cc4)c3C)c12	–	–
603 µL/min/mg	> 700 µL/min/mg	8000 nM	390 nM	–	C=CC(=O)N1CCCC(c2c[nH]c3ncnc(-c4cc(F)cc(NC(=O)c5ccc(C6CC6)cc5)c4C)c23)C1 (stereo not given)	–	–
> 700 µL/min/mg	628 µL/min/mg	26 nM	0.6 nM	176 mL/min/kg	Cc1c(NC(=O)c2ccc(C3CC3)cc2)cc(F)cc1-c1ncnc2[nH]cc(C3=CCN(C(=O)/C=C/CN4CCCC4)CC3)c12	–	Activity (Rattus norvegicus): inactive
459 µL/min/mg	127 µL/min/mg	66 nM	6 nM	> 300 mL/min/kg	C/C=C/C(=O)N1CC=C(c2c[nH]c3ncnc(-c4cc(F)cc(NC(=O)c5ccc(C6CC6)cc5)c4C)c23)CC1	70%	–
–	–	–	3900 nM	–	CCC(=O)N(C)Cc1c[nH]c2ncnc(-c3cccc(NC(=O)c4ccc(C(C)(C)C)cc4)c3C)c12	–	–
39 µL/min/mg	98 µL/min/mg	16 nM	1.2 nM	300 mL/min/kg	C=CC(=O)N(C)C(=O)Cc1c[nH]c2ncnc(-c3cc(F)cc(NC(=O)c4ccc(C5CC5)cc4)c3C)c12	44%	–
